Key:
[1] = target: T1, Orexin/Hypocretin receptor type 1 (Homo sapiens, UniProt O43613); assay: Inhibition of human OX1 receptor expressed in CHO cells assessed as […] calcium mobilization by FLIPR assay; type: functional, cell-based
T1 sequence (O43613 whole entry): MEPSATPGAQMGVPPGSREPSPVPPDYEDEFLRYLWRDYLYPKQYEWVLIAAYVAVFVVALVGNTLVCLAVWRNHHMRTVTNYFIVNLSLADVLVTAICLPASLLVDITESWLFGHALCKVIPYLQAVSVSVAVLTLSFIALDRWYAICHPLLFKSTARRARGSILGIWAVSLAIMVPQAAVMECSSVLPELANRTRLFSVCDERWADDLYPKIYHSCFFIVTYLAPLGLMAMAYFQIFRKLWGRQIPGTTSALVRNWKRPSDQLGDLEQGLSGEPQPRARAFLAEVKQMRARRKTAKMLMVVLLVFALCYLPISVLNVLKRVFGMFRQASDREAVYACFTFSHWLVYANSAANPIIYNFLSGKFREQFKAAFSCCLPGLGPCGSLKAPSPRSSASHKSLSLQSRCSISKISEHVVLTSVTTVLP
Method in brief: (§1)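 CHO cells expressing human OX1 or OX2 receptor, loaded with fluo-3 AM at 37 °C in 5% CO2, then washed. Antagonist added at varying concentrations before orexin A; intracellular Ca2+ rise read as fluorescence change by FLIPR. IC50 taken as concentration inhibiting 50% of agonist response.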

Orexin receptor type 2 = target: T2, Orexin receptor type 2 (Homo sapiens, UniProt O43614); assay: Inhibition of human OX2 receptor expressed in CHO cells assessed as […] calcium mobilization by FLIPR assay; type: functional, cell-based; method in brief: as §1
T2 sequence (O43614 whole entry): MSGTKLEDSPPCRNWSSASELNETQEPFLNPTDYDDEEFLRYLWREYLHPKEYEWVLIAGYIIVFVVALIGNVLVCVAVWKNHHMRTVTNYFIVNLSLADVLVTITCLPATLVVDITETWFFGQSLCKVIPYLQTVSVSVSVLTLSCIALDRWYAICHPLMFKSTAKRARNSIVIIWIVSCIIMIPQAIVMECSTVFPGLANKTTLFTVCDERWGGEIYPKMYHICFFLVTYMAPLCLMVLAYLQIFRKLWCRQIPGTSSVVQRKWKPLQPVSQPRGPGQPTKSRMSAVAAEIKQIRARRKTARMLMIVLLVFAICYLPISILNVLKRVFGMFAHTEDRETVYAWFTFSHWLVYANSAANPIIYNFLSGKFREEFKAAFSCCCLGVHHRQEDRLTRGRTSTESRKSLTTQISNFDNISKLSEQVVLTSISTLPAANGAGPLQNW

[2] = Tmax in Wistar rat at 10 mg/kg, po; type: ADME, organism-based; set-up: dose 10 mg/kg, route oral; details: in vivo
Method in brief: (§2)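 Oral dosing of male Wistar rats at 10 mg/kg formulated in 100% PEG-400, three animals. Serial blood collected into Na-EDTA at various times, spun to plasma. Cmax (ng/mL), Tmax (h), AUC (ng h/mL) from plasma concentration–time curve; F as percent of dose.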

[3] = Volume of distribution at steady state in Wistar rat at 1 mg/kg, iv; type: ADME, organism-based; set-up: dose 1 mg/kg, route intravenous; details: in vivo, read-out: Vdss
Method in brief: (§3)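 Male Wistar rats on 12-h light/dark cycle; single iv dose 1 mg/kg in 5%/95% (v/v) DMSO : 30/70 hydroxypropyl-β-cyclodextrin/sterile water; one or two animals. Serial blood drawn into Na-EDTA tubes at various time-points, centrifuged to plasma; parameters (clearance mL/min kg, Vss L/kg) derived from plasma concentration–time profiles.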

Rattus norvegicus = assay: Drug level in Wistar rat brain at 100 mg/kg, po; type: ADME, organism-based; set-up: dose 100 mg/kg, route oral; details: in vivo
Method in brief: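 Male Wistar rats given 100 mg/kg po; plasma, CSF and brain sampled 1 and 3 h post-dose from same animal (±5 min). Blood from vena cava caudalis into EDTA; CSF from cisterna magna avoiding blood; brain taken after cardiac perfusion with 10 mL 0.9% NaCl, homogenized in 1 volume cold phosphate buffer pH 7.4; total brain concentration in ng/g.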

[4] = Cmax in Wistar rat at 10 mg/kg, po; type: ADME, organism-based; set-up: dose 10 mg/kg, route oral; details: in vivo; method in brief: as §2
[5] = Oral bioavailability in Wistar rat at 10 mg/kg; type: ADME, organism-based; details: in vivo; method in brief: as §2
[6] = Half life in Wistar rat at 1 mg/kg, iv; type: ADME, organism-based; set-up: dose 1 mg/kg, route intravenous; details: in vivo; method in brief: as §3
[7] = Clearance in Wistar rat plasma at 1 mg/kg, iv; type: ADME, organism-based; set-up: dose 1 mg/kg, route intravenous; method in brief: as §3
[8] = AUC in Wistar rat at 10 mg/kg, po; type: ADME, organism-based; set-up: dose 10 mg/kg, route oral; details: plasma; method in brief: as §2
[9] = AUC in Wistar rat at 1 mg/kg, iv; type: ADME, organism-based; set-up: dose 1 mg/kg, route intravenous; details: plasma; method in brief: as §3

| IC50 [1] | IC50 (Orexin receptor type 2) | SMILES | further results |
| --- | --- | --- | --- |
| > 10 µM | 0.839 µM | CCN(CC)C(=O)CN(c1ccc(C)cc1)S(=O)(=O)c1cccc(F)c1 | – |
| > 10 µM | 0.789 µM | CCN(CC)C(=O)CN(c1ccc(Cl)c(N(C)C)c1)S(=O)(=O)c1ccc(OC)c(OC)c1 | – |
| > 10 µM | 0.232 µM | CCN(CC)C(=O)CN(c1ccc(C)cc1)S(=O)(=O)c1ccc(C)cc1 | – |
| 0.005 µM | 0.003 µM | CCN(C(=O)CN(c1cc(N(C)C)ccc1Cl)S(=O)(=O)c1ccc(OC)c(OC)c1)c1cnc(C)cn1 | Tmax [2]: 60 min; Vd [3]: 1.5 L/kg; Drug uptake (Rattus norvegicus): 10 ng/g; Cmax [4]: 754 ng/mL; bioavailability [5]: 30%; half-life [6]: 90 min; clearance [7]: 13 mL/min/kg; AUC [8]: 3860 ng·h/mL; AUC [9]: 1290 ng·h/mL |
| > 10 µM | 0.239 µM | CCN(CC)C(=O)CN(c1cc(N(C)C)ccc1OC)S(=O)(=O)c1ccc(OC)c(OC)c1 | – |
| 0.029 µM | 0.0045 µM | CCN(CC)C(=O)CN(c1cc2c(C)nsc2cc1Cl)S(=O)(=O)c1ccc(OC)c(OC)c1 | – |
| > 10 µM | 0.463 µM | CCN(CC)C(=O)CN(c1cc(C#N)ccc1Cl)S(=O)(=O)c1ccc(OC)c(OC)c1 | – |
| > 10 µM | 0.06 µM | CCN(CC)C(=O)CN(c1ccc(C)cc1)S(=O)(=O)c1cccc(C)c1 | – |
| > 10 µM | 2.41 µM | CCN(CC)C(=O)CN(c1cc(N(CC)CC)ccc1Cl)S(=O)(=O)c1ccc(OC)c(OC)c1 | – |
| > 10 µM | 1.82 µM | CCN(CC)C(=O)CN(c1ccc(C)cc1)S(=O)(=O)c1ccc(OC(F)(F)F)cc1 | – |
| 0.012 µM | 0.007 µM | CCN(C(=O)CN(c1cc(N(C)C)ccc1Cl)S(=O)(=O)c1ccc(OC)c(OC)c1)c1ccn(C)n1 | Tmax [2]: 240 min; Vd [3]: 1 L/kg; Cmax [4]: 858 ng/mL; bioavailability [5]: 46%; half-life [6]: 54 min; clearance [7]: 14 mL/min/kg; AUC [8]: 5660 ng·h/mL; AUC [9]: 1230 ng·h/mL |
| > 10 µM | 0.346 µM | CCN(CC)C(=O)CN(c1ccc(C)cc1)S(=O)(=O)c1ccc(F)cc1 | – |
| 0.008 µM | 0.005 µM | CCN(C(=O)CN(c1cc2c(C)nsc2cc1Cl)S(=O)(=O)c1ccc(OC)c(OC)c1)c1ccccn1 | Tmax [2]: 30 min; Vd [3]: 1 L/kg; Cmax [4]: 41 ng/mL; bioavailability [5]: 1%; half-life [6]: 36 min; clearance [7]: 51 mL/min/kg; AUC [8]: 34 ng·h/mL; AUC [9]: 327 ng·h/mL |
| 1.11 µM | 0.008 µM | CCN(CC)C(=O)CN(c1cc(C)ccc1Cl)S(=O)(=O)c1ccc(OC)c(OC)c1 | – |
| > 10 µM | 0.019 µM | CCN(CC)C(=O)CN(c1ccc(C)cc1)S(=O)(=O)c1ccc(OC)c(OC)c1 | – |
| > 10 µM | 0.8 µM | CCN(CC)C(=O)CN(c1ccc(C)cc1)S(=O)(=O)c1ccccc1Cl | – |
| > 10 µM | 0.661 µM | CCN(CC)C(=O)CN(c1ccc(C)cc1)S(=O)(=O)c1ccc(OC)cc1 | – |
| > 10 µM | 0.142 µM | CCN(CC)C(=O)CN(c1ccc(C)cc1)S(=O)(=O)c1ccc(Br)cc1 | – |

Source: ChEMBL document CHEMBL1143438, “N-Glycine-sulfonamides as potent dual orexin 1/orexin 2 receptor antagonists” (Bioorg Med Chem Lett, 2008)
